Data on ten compounds can be found in ChEMBL document CHEMBL1125110, “Synthesis and pharmacological studies of N-[4-[2-hydroxy-3-[[2-[4-(1H-imidazol-1-yl)phenoxy]ethyl]amino]propoxy]phenyl]methanesulfonamide, a novel antiarrhythmic agent with class II and class III activities” (J Med Chem, 1990).

Series [1] is filed under the species Canis familiaris. The series is described as follows: In vitro electrophysiological activity in isolated canine cardiac Purkinje fibers using standard microelectrode technique. It is filed as functional, Canis lupus familiaris, Purkinje fiber. The method in brief: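 Canine cardiac Purkinje fibers studied with standard intracellular microelectrodes. C20APD95 is the concentration raising action potential duration at 95% repolarization by 20% over control. Reported as the log mean of n experiments with the range.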

The species entered for series [2] is Mustela putorius furo. Kind of series: In vitro contractile function in isolated ferret papillary muscle at 10 uM. It is filed as functional, Muscle tissue. The essentials:
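Isolated ferret papillary muscle exposed to drug at 10 μM. Read-out is percent change in contractile force from the control value. Reported as the average of n experiments with the range.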

The target in series [3] is Beta-2 adrenergic receptor (Canis lupus familiaris, UniProt P54833). Kind of series: In vitro Beta-2 adrenergic receptor affinity in partially purified membrane fractions from canine lung tissue using […]dihydroalprenolol (4.5 nM). The class given is cell membranes.
Series [4] in a line: Compound was evaluated for half life. It is filed as ADME.
Series [5] concerns Canis familiaris. Kind of series: In vivo mean arterial pressure in anesthetized dog at 30 mg/kg. It is filed as functional, Canis lupus familiaris, Artery. The method in brief: (§1)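 Pentobarbital-anesthetized mongrel dogs, 30 min stabilization. Cumulative iv doses of 3, 10 and 30 mg/kg, each over 5 min, monitored every 5 min for 15 min. Percent change ± SEM from control at 15 min after the 30 mg/kg dose; n = 4.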

The test system of series [6] is Canis familiaris. The series is described as follows: In vivo cardiac output in anesthetized dog at 30 mg/kg. The class given is functional, Canis lupus familiaris. The essentials:
as §1

Series [7] deals with Canis familiaris. The series is described as follows: In vivo isoproterenol response in conscious dogs at 0.3 mg/kg. The class given is functional, Canis lupus familiaris. The method in brief:
(§2)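 Conscious mongrel dogs (n = 4) with lead II ECG. Isoproterenol given iv (0.04, 0.08, 0.16 µg/kg) before and after cumulative compound doses of 0.3–10.0 mg/kg. Percent change from the control heart-rate response to 0.08 µg/kg isoproterenol, ± SEM.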

Series [8] concerns Canis familiaris. The series is described as follows: In vivo heart rate in anesthetized dog at 30 mg/kg. It is filed as functional, Canis lupus familiaris. The method in brief:
as §1

Series [9] deals with Canis familiaris. The series is described as follows: In vivo isoproterenol response in conscious dogs at 1.0 mg/kg. The class given is functional, Canis lupus familiaris. The method in brief:
as §2

Series [10] deals with Canis familiaris. The series is described as follows: In vivo PES efficacy in conscious dogs (iv). The class given is functional. The following applies: Canis lupus familiaris, read-out: MED. The essentials:
(§3)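 Mongrel dogs with surgically produced occlusion/reperfusion infarction, studied conscious 3–8 days later. Two control arrhythmias induced by programmed electrical stimulation before iv drug; SVT ended by burst pacing, VF by DC countershock. Counted effective if noninducible after drug.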

The subject of series [11] is Canis familiaris. The series is described as follows: In vivo efficacy against halothane/epinephrine induced arrhythmias in 4 anesthetized dogs at 1 mg/kg. It is filed as functional, Canis lupus familiaris. The essentials:
(§4)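 Mongrel dogs under thiopental, ventilated with 1.5 vol% halothane in O2. After 15–30 min stabilization, drug given iv over 10 min. After 20 min equilibration, epinephrine infused at 1.5 µg/kg/min for 15 min. Effective if SVT/VF could not be induced.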

In series [12] the test system is Canis familiaris. Kind of series: In vivo isoproterenol response in conscious dogs at 10.0 mg/kg. It is filed as functional, Canis lupus familiaris. The essentials:
as §2

The target in series [13] is Phosphodiesterase; PDE3 & PDE4 (Homo sapiens) (UniProt P27815+Q14432+Q08499+Q07343+Q13370+Q08493). The series is described as follows: Inhibition of canine cardiac particulate cAMP phosphodiesterase. The following applies: Canis lupus familiaris; target entry is the homologue from another species; concentration not given here. It is filed as protein assay. The method in brief: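 Particulate cAMP phosphodiesterase fraction from dog heart; inhibition measured at 100 μM.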

For series [14], the system named is Canis familiaris. The series is described as follows: In vivo left ventricular contractility change in anesthetized dog at 30 mg/kg. The class given is functional, Canis lupus familiaris, Heart left ventricle. The essentials:
as §1

Series [15] deals with Canis familiaris. The series is described as follows: In vivo total peripheral resistance in anesthetized dog at 30 mg/kg. It is filed as functional, Canis lupus familiaris. The essentials:
as §1

The subject of series [16] is Canis familiaris. Kind of series: In vivo efficacy against halothane/epinephrine induced arrhythmias in 4 anesthetized dogs at 0.3 mg/kg. It is filed as functional, Canis lupus familiaris. The essentials:
as §4

Series [17] deals with Canis familiaris. The series is described as follows: In vivo coronary flow in anesthetized dog at 30 mg/kg. It is filed as functional, Canis lupus familiaris. The essentials: as §1
Series [18] concerns Canis familiaris. The series is described as follows: In vivo isoproterenol response in conscious dogs at 3.0 mg/kg. The class given is functional, Canis lupus familiaris. The method in brief: as §2
For series [19], the system named is Canis familiaris. Kind of series: In vivo PES efficacy in 8 conscious dogs (PES programmed electrical stimulation protocol). The class given is functional, Canis lupus familiaris. The method in brief: as §3
For series [20], the system named is Canis familiaris. Kind of series: In vivo efficacy against halothane/epinephrine induced arrhythmias in 6 anesthetized dogs at 3 mg/kg. It is filed as functional, Canis lupus familiaris. The essentials:
as §4

For series [21], the system named is Canis familiaris. The series is described as follows: In vivo PES efficacy in 9 conscious dogs (PES programmed electrical stimulation protocol). It is filed as functional, Canis lupus familiaris. The essentials:
as §3

The subject of series [22] is Canis familiaris. Kind of series: In vivo efficacy against halothane/epinephrine induced arrhythmias in 2 anesthetized dogs at 0.3 mg/kg. The class given is functional, Canis lupus familiaris. The method in brief: as §4
The species entered for series [23] is Mustela putorius furo. The series is described as follows: In vitro contractile function in isolated ferret papillary muscle at 10 uM. The class given is functional, Muscle tissue. The essentials:
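Isolated ferret papillary muscle; drug at 10 μM. Read-out is percent change in force of contraction from the control value. Value is the average of n experiments, with the range given.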

Series [24] concerns Canis familiaris. Kind of series: In vivo efficacy against halothane/epinephrine induced arrhythmias in 8 anesthetized dogs at 1 mg/kg. It is filed as functional, Canis lupus familiaris. The method in brief: as §4
Series [25] is described as follows: Bioavailability after oral administration of 3 mg/kg to dogs. The following applies: dog, in vivo. It is filed as ADME, organism-based, Canis lupus familiaris.
Series [26] in a line: Compound was evaluated for lethal dose in rats after intravenous administration; Range is 200-300 mg/kg. The note with it: rat, in vivo. It is filed as toxicity, organism-based.
Series [27] relates to Canis familiaris. The series is described as follows: In vivo efficacy against halothane/epinephrine induced arrhythmias in 4 anesthetized dogs at 3 mg/kg. It is filed as functional, Canis lupus familiaris. The essentials: as §4

Where only a bound is given, the exact number is not on record here.

Sequence of Beta-2 adrenergic receptor (P54833 whole entry): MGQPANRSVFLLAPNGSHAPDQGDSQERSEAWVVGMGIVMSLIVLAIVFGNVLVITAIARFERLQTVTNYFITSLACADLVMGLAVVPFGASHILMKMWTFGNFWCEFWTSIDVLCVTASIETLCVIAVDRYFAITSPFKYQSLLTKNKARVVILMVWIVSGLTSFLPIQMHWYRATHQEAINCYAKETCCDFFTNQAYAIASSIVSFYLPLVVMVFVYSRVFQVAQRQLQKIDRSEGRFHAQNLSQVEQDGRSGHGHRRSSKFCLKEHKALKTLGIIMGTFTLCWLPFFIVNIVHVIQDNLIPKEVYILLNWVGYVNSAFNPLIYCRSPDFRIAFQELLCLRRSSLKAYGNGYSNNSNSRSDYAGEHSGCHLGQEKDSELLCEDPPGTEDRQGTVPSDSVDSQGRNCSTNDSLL

As to `CCN(CC)CCOc1ccc(-n2ccnc2)cc1`, the “C20 APD95” value in the series listed under Canis familiaris [1] came out at 3.4 µM.

Regarding `Cc1nccn1-c1ccc(OCCNCC(O)COc2ccc(NS(C)(=O)=O)cc2)cc1.O=P(O)(O)O` (stereo not given), the “C20 APD95” value in the series filed under Canis familiaris [1] is 7.3 µM. Further, in the series listed under Mustela putorius furo [2], the “Delta F” value is on record as 9%. The half-maximal inhibitory concentration (IC50) – broadly, the concentration needed to halve the response being measured – in [3] was 57 µM.

Regarding `CS(=O)(=O)Nc1ccc(OC[C@@H](O)CNCCOc2ccc(-n3ccnc3)cc2)cc1.Cl`, in series [4], the half-life (as a rule, how long it takes for the measured level to halve) is 180 min. Further, the MAP in the series on Canis familiaris [5] is recorded as -30%. Moreover, in the series on Canis familiaris [6], the CO is -32%. For the same compound, the Response in the series with Canis familiaris [7] is 10%; in the series on Canis familiaris [9], -25%; with Canis familiaris [12], -64%; in the series on Canis familiaris [18], -45%. Further, in the series listed under Canis familiaris [1], the “C20 APD95” value was 0.8 µM. For the same compound, the HR with Canis familiaris [8] is on record as -48%. In addition, the minimal effective dose in the series with Canis familiaris [10] is ~0.4 mg/kg. Besides, the “Delta F” value in the series listed under Mustela putorius furo [2] is 75%. Moreover, the No. effective with Canis familiaris [11] came out at 4; in the series with Canis familiaris [16], 2; with Canis familiaris [19], 7. The inhibition (commonly the percentage by which the read-out fell short of the control) in series [13] was determined as 19%. Further, in the series on Canis familiaris [14], the “LV dP/dt” value is on record as -28%. Besides, in the series on Canis familiaris [15], the TPR was 6%. For the same compound, in series [3], inhibition was half-maximal at 100 µM (IC50). In addition, the Coronary flow with Canis familiaris [17] was -41%.

On to `CCN(CC)CC(O)COc1ccc(NS(C)(=O)=O)cc1` (stereo not given), for which the “C20 APD95” value in the series listed under Canis familiaris [1] was 4.8 µM.

As for `CC(C)NCC(O)c1ccc(NS(C)(=O)=O)cc1` (racemic) [SOTALOL], in the series with Canis familiaris [5], the MAP is -42%. Moreover, in the series with Canis familiaris [6], the CO is -61%. The Response with Canis familiaris [7] is listed as -72%; in the series with Canis familiaris [9], -42%; with Canis familiaris [18], -79%. Besides, in the series listed under Canis familiaris [1], the “C20 APD95” value is 18 µM. Moreover, the HR in the series on Canis familiaris [8] is listed as -51%. Further, the No. effective in the series with Canis familiaris [20] was determined as 6; in the series on Canis familiaris [11], 4; in the series with Canis familiaris [21] it was 7. Moreover, the minimal effective dose in the series with Canis familiaris [10] is ~2 mg/kg. Moreover, in the series with Canis familiaris [14], the “LV dP/dt” value is -52%. Also, the TPR with Canis familiaris [15] amounted to 78%. The Coronary flow in the series with Canis familiaris [17] was -51%.

Consider `CS(=O)(=O)Nc1ccc(OCC(O)CNCCOc2ccc(-n3ccnc3)cc2)cc1.Cl` (stereo not given), for which the MAP in the series with Canis familiaris [5] is on record as -25%. The CO in the series on Canis familiaris [6] is recorded as -28%. Moreover, the No. effective in the series with Canis familiaris [22] was 0; with Canis familiaris [24] it was 6; in the series on Canis familiaris [19] it was 8. In addition, the Response in the series with Canis familiaris [7] is listed as 30%; in the series with Canis familiaris [9] it was -0.75%; in the series with Canis familiaris [12] it was -78%; in the series on Canis familiaris [18], -74%. The “Delta F” value in the series filed under Mustela putorius furo [23] was determined as 53%. Further, the “C20 APD95” value in the series listed under Canis familiaris [1] was 0.4 µM. Moreover, the HR with Canis familiaris [8] is reported as -49%. The minimal effective dose in the series on Canis familiaris [10] is ~1 mg/kg. Besides, the LV dp/dt with Canis familiaris [14] is recorded as -38%. The compound further gave a TPR in the series with Canis familiaris [15] of 3%. Besides, the bioavailability (in general, dose-corrected exposure relative to a reference, in per cent) in [25] was determined as 60%. This compound also returned an IC50 in [3] of 47 µM. Also, the Coronary flow in the series on Canis familiaris [17] is given as -29%. For the same compound, the 50% lethal dose (LD50) – broadly, the dose at which mortality reaches 50% – in [26] is 200 mg/kg.

In the case of `Cc1nccn1-c1ccc(OCCNCC(O)COc2ccc(N(C)S(C)(=O)=O)cc2)cc1` (stereo not given), in the series listed under Canis familiaris [1], the “C20 APD95” value is >30 µM. Also, in the series listed under Mustela putorius furo [2], the “Delta F” value is -16%. In series [3], the concentration for half-maximal inhibition (IC50) was > 100 µM.

With `CC(C)(COc1ccc(-n2ccnc2)cc1)NCC(O)COc1ccc(NS(C)(=O)=O)cc1.Cl.Cl` (stereo not given), in the series listed under Canis familiaris [1], the “C20 APD95” value turned out to be 0.5 µM. In the series listed under Mustela putorius furo [2], the “Delta F” value worked out at 69%. In [3], it took 23 µM to reach half-maximal inhibition (IC50).

`CS(=O)(=O)Nc1ccc(OC[C@H](O)CNCCOc2ccc(-n3ccnc3)cc2)cc1.Cl`: the Response with Canis familiaris [7] is 40%; in the series with Canis familiaris [9], 62%; in the series with Canis familiaris [12], 41%; in the series on Canis familiaris [18], -6%. For the same compound, the “Delta F” value in the series filed under Mustela putorius furo [23] was found to be 27%. The “C20 APD95” value in the series listed under Canis familiaris [1] is 0.8 µM. For the same compound, the No. effective with Canis familiaris [11] and in the series on Canis familiaris [27] was 1 each time. The IC50 in series [3] is > 100 µM.

Consider `CN(c1ccc(OCC(O)CNCCOc2ccc(-n3ccnc3)cc2)cc1)S(C)(=O)=O.Cl.Cl` (stereo not given), for which the “C20 APD95” value in the series filed under Canis familiaris [1] turned out to be 1.4 µM. The “Delta F” value in the series filed under Mustela putorius furo [2] is -15%. Further, the half-maximal inhibitory concentration (IC50) in series [3] was > 100 µM.
